Bioassay records: PubChem, several laboratories
XiGFP reactiv: activators of inactive X chromosome reactivation, primary screen, imaging, XiGFP fibroblasts, GFP high-content imaging, set 2. XiGFP mouse fibroblasts, % GFP-positive cells imaging, 3 d; cells co-treated with 5-aza-dC sensitizer; scaled so ellipticine positive control = 100%. activation, % at 7.58 µM. 0.055% of 360,000 active. AID 743238, 2013;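 active = mean normalized replicate activation at least 10% and every replicate at or above 10%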
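Assay system – SV40-immortalized XiGFP fibroblast cells, line 68-5-11 · Buffer or medium – DMEM supplemented with 5-aza-dC as sensitizing agent · Dosing – one concentration, pinned · Benchmarks – positive control ellipticine, 6 µM final · Times – 3 days compound exposure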
V-ATPase pH: regulators of yeast V-ATPase proton pumping, primary screen, pHLuorin cytosolic pH fluorescence. S. cerevisiae. response, % at 10 µM. 0.37% of 350,000 active. AID 504577, 2011; in the data active = response mostly above about 7.3%, no sharp cut-off; inactive = mostly below about 5.4%; note: actives read high
MIN6 prolif: inducers of MIN6 beta-cell proliferation, primary screen, ATP luminescence, uHTS; MIN6 cells proliferation, ATPlite luminescence, 48 h; cells starved in 0.2% serum; 100% = growth in 10% serum; proliferation, % at 10 µM; 0.29% of 330,000 active; AID 2380, 2010;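 active = compounds whose signal lies at least 3.5 SD above the mean of all wells on their plate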
NTR1 ag: agonists of human NTR1, primary screen, imaging, U2OS cells, beta-arrestin-GFP, high content | Neurotensin receptor type 1 (Homo sapiens), P30989 | NTR1-U2OS beta-arrestin-GFP spot imaging, agonist mode | activation, % at 20 µM | 0.17% of 330,000 active;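 active = activation at or above 40% of the spot to cytoplasm intensity ratio, with at least 20 cells analyzed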
Target sequence (P30989 whole entry, looked up): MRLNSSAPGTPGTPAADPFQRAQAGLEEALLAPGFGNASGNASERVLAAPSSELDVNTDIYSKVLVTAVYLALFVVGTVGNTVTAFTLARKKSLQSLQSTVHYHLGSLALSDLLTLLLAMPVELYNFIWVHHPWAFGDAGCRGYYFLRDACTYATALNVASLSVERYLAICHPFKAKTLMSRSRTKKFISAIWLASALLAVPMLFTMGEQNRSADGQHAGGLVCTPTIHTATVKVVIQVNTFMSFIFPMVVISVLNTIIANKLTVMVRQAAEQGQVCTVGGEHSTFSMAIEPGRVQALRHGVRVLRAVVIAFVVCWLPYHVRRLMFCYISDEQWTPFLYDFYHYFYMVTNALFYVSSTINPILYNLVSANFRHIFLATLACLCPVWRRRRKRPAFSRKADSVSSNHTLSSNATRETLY
Arr AP2 block: inhibitors of beta-arrestin/AP2 binding, primary screen, biochemical, GPCR trafficking, flow cytometry; beta-arrestin 1 C-terminal peptide binding to AP2 beta2-adaptin appendage (human); FITC-arrestin peptide / GST-AP2 beads; AP2 beta2 appendage carries R879A mutation; inhibition, % at 10 µM; 0.31% of 340,000 active;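 active = inhibition above a set limit, near 3 SD of compounds lacking own fluorescence, cut at about 54% in these data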
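System: GST-AP2 R879A glutathione beads | Also added: FITC-arrestin peptide, 50 nM | Times: 12 min plus 1 h, RT | Signal: Bead flow cytometry, FITC channel | Buffer or medium: PBS with 0.05% Tween 20 and 0.1% BSA | Read-out basis: Percent drop in bead-associated FITC signal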
T cell modulator: modulators of CD8 T cell-vesicle binding, primary screen, mouse 2C CD8+ T cells, flow cytometry. response (vesicle binding), % at 7 µM. 0.068% of 330,000 active. 2C CD8+ T cell-vesicle binding; hits give low values. AID 2052, 2009;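 active = response, share of CD8 T cells binding vesicles, and their 90th percentile fluorescence all below set limits, cut at about 80% in these data, passing the limit was not always enough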;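 note: values below 100% mean blocked vesicle binding to the CD8+ T cells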
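Material: murine 2C transgenic CD8+ T lymphocytes / Also added: QL9-peptide-loaded Drosophila micro-vesicles bearing Ld, ICAM-1 and B7-1 / Schedule: binding step 1.5 h, 37 °C, antibody labelling 20 min, ice / Signal: flow cytometry, PE anti-B7-1 (FL2) versus Alexa647 anti-CD8 (FL8), PFA-fixed / Evaluation: percent CD8+ FL2 mean versus row control / Benchmarks: naked versus QL9-loaded vesicles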
Arr-AP2 CP1: inhibitors of arrestin peptide binding to AP2, confirmation, biochemical, cherry pick 1, flow cytometry beads; shares compounds with Arr AP2 block; GST-AP2 beads, FITC arrestin peptide binding; GST-fused beta2-adaptin appendage, R879A mutant; inhibition, % at 10 µM; 2% of 1,300 active; AID 504908, 2011;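 active = inhibition above a set limit, roughly 3 SD of non-fluorescent compound noise, cut at about 38% in these data; inactive = inhibition at or below that limit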;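 note: loss of bead fluorescence from 50 nM FITC arrestin peptide bound to appendage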
GST GSH counter: GST-fluorescein capture on glutathione beads, confirmation, artefact control for arrestin-AP2 inhibitor project, biochemical, cherry pick 1, flow cytometry; inhibition, % at 10 µM; GST-fluorescein binding to GSH beads, fluorescence, counter-screen; shares compounds with Arr AP2 block; 2% of 1,300 active;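 active = inhibition above 50%, about 3 SD of the inhibition seen with non-fluorescent compounds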;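 note: fluorescein maleimide labelled GST captured on 4 micron glutathione beads; higher means more loss of bead fluorescence from quenching or blocked binding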
Hits are given with their value. Shown are actives, neighbours in structure and some others; about 0.89% of the full set was active somewhere.

Screening COc1ccccc1N1CCN(C(=O)COc2cccc(C)c2C)CC1 returned XiGFP reactiv inactive, V-ATPase pH inactive, MIN6 prolif inactive, NTR1 ag inactive, Arr AP2 block 61.4, T cell modulator inactive, Arr-AP2 CP1 inactive and GST GSH counter inactive.
COc1ccc(NS(=O)(=O)c2cccc(C(=O)NNC(=O)CNC(=O)c3ccccc3)c2)cc1 was read as XiGFP reactiv inactive, V-ATPase pH inactive, MIN6 prolif inactive, NTR1 ag inactive, Arr AP2 block inactive and T cell modulator inactive.
CO[C@@H]1CN(C)C(=O)c2cc(NC(=O)Nc3ccccc3Cl)ccc2OC[C@@H](C)N(S(C)(=O)=O)C[C@H]1C was read as XiGFP reactiv inactive.
For Fc1cccc(F)c1/C=N/Nc1ccccn1 the results were XiGFP reactiv inactive, V-ATPase pH inactive, MIN6 prolif inactive, NTR1 ag inactive, Arr AP2 block 55, T cell modulator inactive, Arr-AP2 CP1 inactive and GST GSH counter inactive.
`COc1ccc(CN(C)CC(=O)Nc2ccccc2C(F)(F)F)c(OC)c1` gave XiGFP reactiv inactive, V-ATPase pH inactive, MIN6 prolif inactive, NTR1 ag inactive, Arr AP2 block inactive and T cell modulator inactive.
For CCOc1ccc(-c2noc(-c3cccnc3)n2)cc1OCC the results were XiGFP reactiv inactive, V-ATPase pH inactive, MIN6 prolif inactive, NTR1 ag inactive, Arr AP2 block inactive and T cell modulator inactive.
COc1ccc(F)cc1C(=O)C1CCCN(Cc2cn(C)c3ccccc23)C1 (centres undefined) was read as XiGFP reactiv inactive, V-ATPase pH inactive, MIN6 prolif inactive, NTR1 ag inactive, Arr AP2 block 54, T cell modulator inactive, Arr-AP2 CP1 inactive and GST GSH counter inactive.
`O=C1CC(c2ccco2)CC2=C1C1c3ccccc3C(=O)N1c1ccccc1N2` (centres undefined) gave V-ATPase pH inactive, MIN6 prolif inactive, NTR1 ag inactive, Arr AP2 block 99, T cell modulator inactive, Arr-AP2 CP1 inactive and GST GSH counter inactive.
For O=C1C(Cl)=C(NC(=O)c2ccccc2)C(=O)C(Cl)=C1NC(=O)c1ccccc1 the results were XiGFP reactiv inactive, V-ATPase pH inactive, MIN6 prolif inactive, NTR1 ag inactive, Arr AP2 block 58, T cell modulator inactive, Arr-AP2 CP1 75 and GST GSH counter inactive.
CN1C(=O)c2cc(NC(=O)C3CCC3)ccc2OC[C@H]2O[C@H](CC(=O)NCc3ccccc3F)CC[C@@H]21 was read as XiGFP reactiv inactive.
Screening O=C(CSc1nc(O)c(C(c2ccccc2)c2ccccc2)c(=O)[nH]1)N1CCOCC1 returned XiGFP reactiv inactive, V-ATPase pH inactive, MIN6 prolif inactive, NTR1 ag inactive, Arr AP2 block 67.8, T cell modulator inactive, Arr-AP2 CP1 inactive and GST GSH counter inactive.
Screening CCN(c1ccccc1)S(=O)(=O)c1cccc(C(=O)NCC2(N(C)C)CCCCC2)c1 returned XiGFP reactiv inactive, V-ATPase pH inactive, MIN6 prolif inactive, NTR1 ag inactive, Arr AP2 block inactive, T cell modulator inactive, Arr-AP2 CP1 inactive and GST GSH counter inactive.
For COc1ccc(CN2CC3(CCN(C(=O)C4CCC4)CC3)c3c(n(C)c4cc(OC)ccc34)[C@@H]2CO)cc1 the results were XiGFP reactiv inactive.
For CC(C)C[C@H]1COCc2cn(nn2)CC[C@@H](Cc2cccc(Cl)c2)C(=O)N1 the results were XiGFP reactiv inactive.
Screening C[C@H](CO)N1C[C@H](C)[C@@H](CN(C)C(=O)C2CCOCC2)Oc2cc(C#Cc3ccncc3)ccc2S1(=O)=O returned XiGFP reactiv inactive.
Cc1ccc(OCc2cn3cccnc3n2)cc1 was read as XiGFP reactiv inactive, V-ATPase pH inactive, MIN6 prolif inactive, NTR1 ag inactive, Arr AP2 block 67, T cell modulator inactive, Arr-AP2 CP1 inactive and GST GSH counter inactive.
CCCNC(=O)[C@H]1[C@H](CO)[C@H]2Cn3c(ccc(-c4cccnc4)c3=O)[C@@H]1N2C(=O)Nc1ccccc1 was read as XiGFP reactiv inactive.
O=C(Nc1ccccc1[N+](=O)[O-])C1COc2ccccc2O1 (centres undefined) was read as XiGFP reactiv inactive, V-ATPase pH inactive, MIN6 prolif inactive, NTR1 ag inactive, Arr AP2 block 56, T cell modulator inactive, Arr-AP2 CP1 inactive and GST GSH counter inactive.
For COc1ccc(OC)c(C2C(C(=O)c3ccc(C)o3)=C(O)C(=O)N2c2cc(C)on2)c1 (centres undefined) the results were XiGFP reactiv inactive, V-ATPase pH inactive, MIN6 prolif inactive, NTR1 ag inactive, Arr AP2 block 59.5, T cell modulator inactive, Arr-AP2 CP1 inactive and GST GSH counter inactive.
`CC(=O)Nc1ccc2c(c1)C(=O)N(C)C[C@H](C)[C@H](CN(C)C(=O)NC(C)C)O2` gave XiGFP reactiv inactive.
Screening Cc1ccc(-c2nn(-c3ccccc3)cc2C(=O)N2CCN(c3ccccn3)CC2)cc1 returned XiGFP reactiv inactive, V-ATPase pH inactive, MIN6 prolif inactive, NTR1 ag inactive, Arr AP2 block 57, T cell modulator inactive, Arr-AP2 CP1 inactive and GST GSH counter inactive.
COC(=O)c1cc(OC)c(OC)cc1NC(=S)N1CCCC1 was read as XiGFP reactiv inactive, V-ATPase pH inactive, MIN6 prolif inactive, NTR1 ag inactive, Arr AP2 block 56, T cell modulator inactive, Arr-AP2 CP1 inactive and GST GSH counter inactive.
`COc1ccc2c3c(n(C)c2c1)[C@H](CO)N(C(=O)Nc1ccc(F)cc1)CC31CN(S(=O)(=O)c2cccs2)C1` gave XiGFP reactiv inactive.
